In brackets after ≈: the same amount, converted by molar mass.
Key:
Trypanosoma cruzi [1] = assay: Antitrypanosomal activity against Trypanosoma cruzi Tulahuen 2 at 25 uM; assay type: functional
How it was run: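 Tulahuen 2 epimastigotes (8 × 10⁶ cells/mL, 28 °C, BHI-tryptose with 5% FBS) were exposed to a single drug concentration, with final DMSO ≤0.4% and a vehicle control. Percent growth inhibition = {1 − [(Ap − A0p)/(Ac − A0c)]} × 100, using A600 of drug and control cultures at day 0 and day 5.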

Aspergillus fumigatus = assay: Antifungal activity against Aspergillus fumigatus ATCC 26934 after 48 hrs; assay type: functional; conditions: ATCC 26934, 48 h
How it was run: (§1)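 Aspergillus spp. were tested by CLSI M38-A broth microdilution in RPMI 1640 with MOPS at pH 7.0. Spore inoculum is 10³ CFU/mL, with two-fold compound dilutions and final DMSO ≤1%. Incubated at 35 °C in a moist, dark chamber. MIC is read visually as total growth inhibition, at a time set by growth of the control fungus.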

Aspergillus niger = assay: Antifungal activity against Aspergillus niger ATCC 9029 after 48 hrs; assay type: functional; conditions: ATCC 9029, 48 h; how it was run: as §1
Trichophyton rubrum = assay: Antifungal activity against Trichophyton rubrum C 113 after 48 hrs; assay type: functional; conditions: C 113, 48 h
How it was run: (§2)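 Dermatophytes were tested by CLSI M38-A microdilution in MOPS-buffered RPMI 1640 at pH 7.0. Inoculum is 10³ CFU/mL, with two-fold serial compound dilutions and final DMSO ≤1%. Trays are kept at 28–30 °C in a moist, dark chamber. MIC is the lowest concentration with total growth inhibition, read visually when control growth allows.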

[2] = tested on: Trichophyton mentagrophytes; assay: Antifungal activity against Trichophyton mentagrophytes ATCC 9972 after 48 hrs; assay type: functional; conditions: ATCC 9972, 48 h; how it was run: as §2
Candida tropicalis = assay: Antifungal activity against Candida tropicalis C 131 2000 after 48 hrs; assay type: functional; conditions: Candida tropicalis, C 131 2000, 48 h; for MIC: read-out: MIC
How it was run: (§3)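 CLSI M27-A2 broth microdilution in RPMI 1640 buffered to pH 7.0 with MOPS. Inoculum is 10³ CFU/mL from Sabouraud-grown yeasts. Compound is two-fold serially diluted, final DMSO ≤1%. Incubated at 35 °C in a moist, dark chamber and read visually at 48 h. MIC is the lowest concentration giving total growth inhibition.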

Nannizzia gypsea = assay: Antifungal activity against Microsporum gypseum C 115 after 48 hrs; assay type: functional; conditions: C 115, 48 h; how it was run: as §2
Saccharomyces cerevisiae = assay: Antifungal activity against Saccharomyces cerevisiae ATCC 9763 after 48 hrs; assay type: functional; conditions: ATCC 9763, 48 h; how it was run: as §3
Candida albicans = assay: Antifungal activity against Candida albicans ATCC 10231 after 48 hrs; assay type: functional; conditions: ATCC 10231, 48 h; how it was run: as §3
Cryptococcus neoformans = assay: Antifungal activity against Cryptococcus neoformans ATCC 32264 after 48 hrs; assay type: functional; conditions: Cryptococcus neoformans, ATCC 32264, 48 h; for MIC: read-out: MIC; how it was run: as §3
Aspergillus flavus = assay: Antifungal activity against Aspergillus flavus ATCC 9170 after 48 hrs; assay type: functional; conditions: ATCC 9170, 48 h; how it was run: as §1
Trypanosoma cruzi [3] = assay: Antitrypanosomal activity against Trypanosoma cruzi Tulahuen 2; assay type: functional; conditions: read-out: ID50 (the source's name)
How it was run: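 Epimastigotes were grown at 28 °C in BHI-tryptose with 5% FBS. Stationary-phase parasites are inoculated at 8 × 10⁶ cells/mL into medium containing increasing drug concentrations from DMSO stock (final DMSO ≤0.4%; vehicle control). Growth is followed by A600. ID50 is the concentration that halves the day-5 absorbance ratio relative to control.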

[4] = Selectivity index, ratio of ID50 for mouse J774 cells to ID50 for Trypanosoma cruzi Tulahuen 2; assay type: toxicity, cell-based; conditions: J774 cells versus Trypanosoma cruzi Tulahuen 2
How it was run: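 Selectivity index is the ID50 in J-774 macrophages (48 h MTT) divided by the ID50 against Tulahuen 2 epimastigotes (day-5 A600 growth).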

[5] = Cytotoxicity against mouse J774 cells after 48 hrs by MTT assay; assay type: cell-based; conditions: read-out: ID50
How it was run: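 J-774 macrophages were seeded at 1 × 10⁵ cells/well in RPMI 1640 with 20% heat-inactivated FCS and left to attach for 48 h at 37 °C in 5% CO₂. Cells were then exposed to compounds for 48 h. MTT was added at 0.4 mg/mL final, formazan was dissolved in DMSO, and A595 was read. ID50 is the concentration cutting control absorbance by 50%, averaged over three experiments.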

Row | MIC (Aspergillus fumigatus) [µg/mL] | MIC (Aspergillus niger) [µg/mL] | MIC (Trichophyton rubrum) [µg/mL] | MIC [2] [µg/mL] | MIC (Candida tropicalis) [µg/mL] | MIC (Nannizzia gypsea) [µg/mL] | MIC (Saccharomyces cerevisiae) [µg/mL] | MIC (Candida albicans) [µg/mL] | MIC (Cryptococcus neoformans) [µg/mL] | MIC (Aspergillus flavus) [µg/mL] | IC50 (Trypanosoma cruzi [3]) [µM] | Structure (SMILES) | inhibition at 25 µM (Trypanosoma cruzi [1]) [%] | MFC (Trichophyton rubrum) [µg/mL] | MFC [2] [µg/mL] | MFC (Nannizzia gypsea) [µg/mL] | selectivity ratio [4] | CC50 at 48 h [5] [µM] | also measured
1 | > 250 | > 250 | > 250 | > 250 | > 250 | > 250 | > 250 | > 250 | > 250 | > 250 | – | C=CCNC(=S)N/N=C/c1ccc2c(c1)[n+]([O-])c(C#N)c(N)[n+]2[O-] | 6 | – | – | – | – | – | –
2 | > 250 | > 250 | 250 (≈ 573 µM) | 250 (≈ 573 µM) | > 250 | 250 (≈ 573 µM) | > 250 | > 250 | 250 (≈ 573 µM) | > 250 | – | C=CCNC(=S)N/N=C/c1ccc2c(c1)[n+]([O-])c(C(=O)Nc1ccccc1)c(C)[n+]2[O-] | 0 | 250 (≈ 573 µM) | 250 (≈ 573 µM) | 250 (≈ 573 µM) | – | – | MFC (Cryptococcus neoformans): > 250 µg/mL
3 | – | – | – | – | – | – | – | – | – | – | 7.5 | C=CCNC(=S)N/N=C/c1ccc2c(c1)[n+]([O-])c(C(=O)OCC)c(-c1ccccc1)[n+]2[O-] | – | – | – | – | > 33.3 | > 400 | –
4 | – | – | – | – | – | – | – | – | – | – | 7.8 | CN(C/C=C/c1ccccc1)CCCCCn1nc(OCc2ccccc2)c2cc([N+](=O)[O-])ccc21 | – | – | – | – | < 12.8 | < 100 | –

More lines, now with the values behind:

Row | Structure (SMILES) | MIC (Aspergillus fumigatus) [µg/mL] | MIC (Aspergillus niger) [µg/mL] | MIC (Trichophyton rubrum) [µg/mL] | MIC [2] [µg/mL] | MIC (Candida tropicalis) [µg/mL] | MIC (Nannizzia gypsea) [µg/mL] | MIC (Saccharomyces cerevisiae) [µg/mL] | MIC (Candida albicans) [µg/mL] | MIC (Cryptococcus neoformans) [µg/mL] | MIC (Aspergillus flavus) [µg/mL] | IC50 (Trypanosoma cruzi [3]) [µM] | inhibition at 25 µM (Trypanosoma cruzi [1]) [%] | MFC (Trichophyton rubrum) [µg/mL] | MFC [2] [µg/mL] | MFC (Nannizzia gypsea) [µg/mL] | selectivity ratio [4] | CC50 at 48 h [5] [µM] | also measured
5 | O=[N+]([O-])c1ccc2c(c1)c(OCc1ccccc1)nn2CCOCCN(CCC/C=C/c1ccccc1)CCOCCn1nc(OCc2ccccc2)c2cc([N+](=O)[O-])ccc21 | – | – | – | – | – | – | – | – | – | – | – | 0 | – | – | – | – | – | –
6 | Cc1c(C(=O)Nc2ccccc2)[n+]([O-])c2cc(CN3CCN(C/C=C/c4ccccc4)CC3)ccc2[n+]1[O-] | > 250 | > 250 | 125 (≈ 245 µM) | 125 (≈ 245 µM) | > 250 | 125 (≈ 245 µM) | > 250 | > 250 | – | > 250 | 25.4 | – | > 250 | > 250 | > 250 | – | – | –
7 | C=CCNC(=S)N/N=C/c1ccc2c(c1)[n+]([O-])c(C)c(C)[n+]2[O-] | > 250 | > 250 | > 250 | > 250 | > 250 | > 250 | > 250 | > 250 | > 250 | > 250 | – | 21 | – | – | – | – | – | –
8 | C=CCNC(=S)N/N=C/c1ccc2c(c1)=[N+]([O-])C(C)(C)[N+]=2[O-] | > 250 | > 250 | 250 (≈ 783 µM) | 250 (≈ 783 µM) | > 250 | 250 (≈ 783 µM) | > 250 | > 250 | > 250 | > 250 | 7.2 | – | 250 (≈ 783 µM) | 250 (≈ 783 µM) | 250 (≈ 783 µM) | 14.4 | 104 | –
9 | CN(C/C=C/c1ccccc1)Cc1ccc2c(c1)[n+]([O-])c(C#N)c(N)[n+]2[O-] | – | – | – | – | – | – | – | – | – | – | – | 0 | – | – | – | – | – | –
10 | N#Cc1c(N)[n+]([O-])c2ccc(CN3CCN(C/C=C/c4ccccc4)CC3)cc2[n+]1[O-] | – | – | – | – | – | – | – | – | – | – | – | 0 | – | – | – | – | – | –
11 | CCOC(=O)c1c(-c2ccccc2)[n+]([O-])c2ccc(CN3CCN(C/C=C/c4ccccc4)CC3)cc2[n+]1[O-] | > 250 | > 250 | 125 (≈ 238 µM) | 125 (≈ 238 µM) | 250 (≈ 477 µM) | 250 (≈ 477 µM) | 125 (≈ 238 µM) | 250 (≈ 477 µM) | 125 (≈ 238 µM) | > 250 | 9.5 | – | 250 (≈ 477 µM) | 250 (≈ 477 µM) | > 250 | < 10.5 | < 100 | MFC (Candida tropicalis): > 250 µg/mL; MFC (Saccharomyces cerevisiae): 250 µg/mL (≈ 477 µM); MFC (Candida albicans): > 250 µg/mL; MFC (Cryptococcus neoformans): 250 µg/mL (≈ 477 µM)
12 | N#Cc1c2ccccc2[n+]([O-])n1CC/C=C\c1ccc(Cl)cc1 | – | – | – | – | – | – | – | – | – | – | – | 20 | – | – | – | – | – | –
13 | [O-][n+]1onc2ccc(CN3CCN(C/C=C/c4ccccc4)CC3)cc21 | – | – | – | – | – | – | – | – | – | – | – | 14 | – | – | – | – | – | –
